Assay results from different studies.
Protocols differ between the studies behind these lines.
Target: Beta-1 adrenergic receptor (ADRB1, Homo sapiens, UniProt P08588)

| SMILES | test | setting | measurement | result |
| --- | --- | --- | --- | --- |
| Cn1cncc1[C@@](O)(COc1ccc(C#N)cc1-c1ccc(OC(F)(F)F)cc1)c1ccc(C#N)cc1 | ligand displacement | 10 µM | inhibition | -16.5% |
| Clc1ccc2c(C3CCN(CCc4c[nH]c5ccccc45)CC3)c[nH]c2c1 | ligand displacement, radioligand | 10 µM | inhibition | 84% |
| C[C@H](C(=O)N[C@H]1COc2ccccc2[C@@H]1S(C)(=O)=O)c1ccc(F)cc1 | cell-free assay | 10 µM | inhibition | 3% |
| CC(C)N1CCC[C@H]1CNC(=O)c1cn(C2CCCC2)c(=O)c2c1c1ccccc1n2C | ligand displacement, radioligand | 10 µM | inhibition | 24% |
| CN(CCN1CCC(OC(=O)Nc2ccccc2-c2ccccc2)CC1)C(=O)c1ccc(CN2CCC(C(N)=O)CC2)cc1 | ligand displacement, radioligand | 1 µM | inhibition | 14% |
| O=C(Nc1cccnn1)N1CCN([C@@H]2CCOc3cc(C(F)(F)F)ccc32)CC1 | cell-free assay | 20 µM | inhibition | 27% |
| COc1ccc(S(=O)(=O)N2CCCCC2)cc1C | ligand displacement, radioligand | 10 µM | inhibition | < 30% |
| Cc1c(N2CCNCC2)nc2ccc(Br)cc2c1C(=O)NC[C@H](CCC(=O)O)c1ccccc1Cl | ligand displacement | 10 µM | inhibition | 12.6% |
| c1ccc(C(NCCNC(c2ccccc2)c2ccccc2)c2ccccc2)cc1 | cell-free assay | 10 µM | inhibition | 31% |
| Nc1ncc(-c2nc(N3CCOCC3)nc(N3CCOCC3)n2)c(C(F)F)n1 | cell-free assay, radioligand | 10 µM | remaining signal | 93.2% |
| COCc1c(-c2cc3cc(C)cc(OC)c3s2)c2c(N)ncnn2c1CN1CCNC(=O)C1 | ligand displacement, radioligand | 10 µM | inhibition | 2% |
